ChEMBL document CHEMBL3297668, “Synthesis of truncated analogues of preptin-(1–16), and investigation of their ability to stimulate osteoblast proliferation” (Bioorg Med Chem, 2014)
Calls of active or inactive are those of the source. No cut-off for these calls is given here. Where a SMILES comes first, the peptide text is derived from it.

The compounds below were run on Osteoblast (assay: Stimulation of proliferation of foetal rat osteoblasts at 10 '-10 to 10 '-8 M after 18 to 24 hrs by [3H]-thymidine incorporation assay relative to control).
Format: functional, cell-based
Outline: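 Osteoblasts from 20-day fetal rat calvariae (collagenase digests 3 and 4) were expanded in FBS medium with ascorbate-2-phosphate, seeded at 2.5 × 10⁴ cells/well in 5% FBS/MEM for 24 h, then growth-arrested 24 h in 0.1% BSA/5 µg/mL ascorbate-2-phosphate. Peptide treatment 24 h, with [³H]-thymidine pulse over the final 6 h. Result expressed as treatment/vehicle ratio. 6 wells/group, 3–4 experiments, ANOVA with Dunnett's test.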

| Compound | Activity |
| --- | --- |
| CC(=O)N[C@@H](CC(=O)O)C(=O)N[C@H](C(=O)N[C@@H](CO)C(=O)N[C@H](C(N)=O)[C@@H](C)O)C(C)C (Ac-DVST-NH2) | inactive |
| CC(=O)N[C@@H](CC(=O)O)C(=O)N[C@H](C(=O)N[C@@H](CO)C(=O)N[C@H](C(=O)O)[C@@H](C)O)C(C)C (Ac-DVST-OH) | inactive |
| CC(=O)N[C@@H](Cc1ccccc1)C(=O)N1CCC[C@H]1C(=O)N[C@@H](CCCNC(=N)N)C(=O)N[C@@H](Cc1ccc(O)cc1)C(N)=O (Ac-FPRY-NH2) | Active |
| CC(=O)N[C@@H](Cc1ccccc1)C(=O)N1CCC[C@H]1C(=O)N[C@@H](CCCNC(=N)N)C(=O)N[C@@H](Cc1ccc(O)cc1)C(=O)O (Ac-FPRY-OH) | inactive |
| CC(C)[C@H](NC(=O)[C@@H](N)CC(=O)O)C(=O)N[C@@H](CO)C(=O)N[C@H](C(N)=O)[C@@H](C)O (H-DVST-NH2) | inactive |
| CC(C)[C@H](NC(=O)[C@@H](N)CC(=O)O)C(=O)N[C@@H](CO)C(=O)N[C@H](C(=O)O)[C@@H](C)O (H-DVST-OH) | inactive |
| N=C(N)NCCC[C@H](NC(=O)[C@@H]1CCCN1C(=O)[C@@H](N)Cc1ccccc1)C(=O)N[C@@H](Cc1ccc(O)cc1)C(N)=O (H-FPRY-NH2) | inactive |
| N=C(N)NCCC[C@H](NC(=O)[C@@H]1CCCN1C(=O)[C@@H](N)Cc1ccccc1)C(=O)N[C@@H](Cc1ccc(O)cc1)C(=O)O (H-FPRY-OH) | inactive |
| Ac-DVSTSQAV-NH2 | inactive |
| Ac-DVSTSQAV-OH | inactive |
| Ac-DVSTSQAVLPDD-NH2 | inactive |
| Ac-DVSTSQAVLPDD-OH | inactive |
| Ac-DVSTSQAVLPDDFPRY-NH2 | Active |
| Ac-DVSTSQAVLPDDFPRY-OH | inactive |
| Ac-LPDDFPRY-NH2 | inactive |
| Ac-LPDDFPRY-OH | inactive |
| Ac-SQAVLPDDFPRY-NH2 | inactive |
| Ac-SQAVLPDDFPRY-OH | inactive |
| H-DVSTSQAV-OH | Active |
| H-DVSTSQAVLPDD-NH2 | inactive |
| H-DVSTSQAVLPDD-OH | inactive |
| H-DVSTSQAVLPDDFPRY-NH2 | inactive |
| H-DVSTSQAVLPDDFPRY-OH | Active |
| H-LPDDFPRY-NH2 | inactive |
| H-LPDDFPRY-OH | inactive |
| H-SQAVLPDDFPRY-NH2 | inactive |
| H-SQAVLPDDFPRY-OH | inactive |

These compounds were tested on Osteoblast (assay: Stimulation of differentiation of rat osteoblasts assessed as increase in mineralized bone nodules at 10 '-9 M after 3 weeks using Von Kossa staining by bone nodule formation assay relative to control).
Format: functional, cell-based
Outline: (§1)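 Primary osteoblasts from 20-day fetal rat calvariae (sequential collagenase digests 3 and 4) plated at 5 × 10⁴ cells/well in αMEM/10% FBS plus ascorbate-2-phosphate. At confluence (~3 days), medium switched to MEM/15% FBS with 50 µg/mL L-ascorbic acid-2-phosphate and 10 mM β-glycerophosphate, plus peptide; medium and peptide renewed twice weekly. Dexamethasone positive control. At 21 days, fixed in 10% neutral buffered formalin, Von Kossa stained, mineralized area quantified by image analysis.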

| Compound | Activity |
| --- | --- |
| H-DVSTSQAV-OH | Active |

Each compound was assayed on Osteoblast (assay: Stimulation of differentiation of rat osteoblasts assessed as increase in mineralized bone nodules at 10 '-10 to 10 '-9 M after 3 weeks using Von Kossa staining by bone nodule formation assay relative to control).
Format: functional, cell-based
Outline: as §1

| Compound | Activity |
| --- | --- |
| CC(=O)N[C@@H](Cc1ccccc1)C(=O)N1CCC[C@H]1C(=O)N[C@@H](CCCNC(=N)N)C(=O)N[C@@H](Cc1ccc(O)cc1)C(N)=O (Ac-FPRY-NH2) | inactive |
